Consider two molecules from ChEMBL document CHEMBL3297648, “Diterpenoids from the Chinese liverwort Heteroscyphus tener and their antiproliferative effects” (J Nat Prod, 2014).

For one assay, the system named is NCI-H292. As to the kind of experiment: Antiproliferative activity against human NCI-H292 cells assessed as inhibition of cell viability after 24 hrs by MTT assay. Type of assay: functional, cell-based. To be noted: NCI-H292, 24 h. In a few lines: (§1)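 Cells grown to 50–70% confluence (RWPE1 in K-SFM with pituitary extract and EGF; the other lines in RPMI 1640 with 10% FBS), 5% CO2, 37 °C. Treated for 24 h with DMSO vehicle, compounds, or cisplatin as positive control. MTT (5 mg/mL) added for 4 h, formazan dissolved in DMSO, absorbance read at 570 nm. Viability taken relative to untreated cells after blank subtraction, IC50 fitted from % viability, at least three experiments.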

A short description of assay [1]: Antiproliferative activity against human PC3 cells assessed as inhibition of cell viability after 24 hrs by MTT assay. Type of assay: functional, cell-based. The settings on record: PC-3, 24 h. Put shortly:
as §1
(In general: Formazan colour is commonly taken as a measure of viable cells.)

The next assay concerns DU-145. The assay can be described thus: Antiproliferative activity against human DU145 cells assessed as inhibition of cell viability after 24 hrs by MTT assay. Type of assay: functional, cell-based. To be noted: DU-145, 24 h. In a few lines: as §1
A further assay concerns K562. As to the kind of experiment: Antiproliferative activity against human K562 cells assessed as inhibition of cell viability after 24 hrs by MTT assay. Type of assay: functional, cell-based. The settings on record: K562, 24 h. Put shortly:
as §1

A further assay relates to A549. As to the kind of experiment: Antiproliferative activity against human A549 cells assessed as inhibition of cell viability after 24 hrs by MTT assay. Type of assay: functional, cell-based. The settings on record: A549, 24 h. Put shortly: as §1
Another assay relates to NCI-H1299. The assay can be described thus: Antiproliferative activity against human NCI-H1299 cells assessed as inhibition of cell viability after 24 hrs by MTT assay. The settings on record: NCI-H1299, 24 h. Type of assay: functional, cell-based. In a few lines:
as §1

Another assay relates to NCI-H446. As to the kind of experiment: Antiproliferative activity against human NCI-H446 cells assessed as inhibition of cell viability after 24 hrs by MTT assay. Type of assay: functional, cell-based. The settings on record: NCI-H446, 24 h. In a few lines:
as §1

A short description of assay [2]: Antiproliferative activity against human RWPE1 cells assessed as inhibition of cell viability after 24 hrs by MTT assay. Type of assay: cell-based. To be noted: RWPE-1, 24 h. Put shortly:
as §1

A short description of assay [3]: Antiproliferative activity against HBE cells assessed as inhibition of cell viability after 24 hrs by MTT assay. Type of assay: cell-based. To be noted: Homo sapiens. Put shortly: as §1

Consider `CC(C)[C@H]1CC[C@]2(C)C[C@]3(O)C(=CC(=O)[C@H]3C)[C@@H](C)CC[C@@H]12` [ANADENSIN], for which the IC50 (usually the concentration that gives 50% inhibition) is 39.9 µM in the assay with NCI-H292; over 40 µM in [1]; over 40 µM in the assay on DU-145; over 40 µM in the assay on K562; over 40 µM in the assay with A549; 27 µM in the assay with NCI-H1299. Further, the IC50 (with NCI-H446; in [2]; in [3]) was over 40 µM each time.
Take `C=C[C@]1(C)CC[C@H]2[C@]3(C)CCCC(C)(C)[C@H]3[C@@H]3C[C@@]2(O1)C(=O)O3`: the IC50 in the assay with NCI-H292 came out at 10.7 µM; in assay [1], 20 µM; in the assay with DU-145, 18.9 µM; in the assay on K562, 34 µM; in the assay on A549 it was 21.5 µM; in the assay on NCI-H1299 it was 21.9 µM. The IC50 turned out to be 16.7 µM in the assay on NCI-H446, 26.4 µM in assay [2] and 53.2 µM in assay [3].
